One data set has as its system nasal mucosa. Kind of data set: Test for nasal toxicity of NEs. In kind it is in vivo, Wistar rats. Conditions: rats, intranasal, 14 consecutive days; mucosa on days 1, 7, 14. The method, boiled down: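 Male Wistar rats (200 g), four groups of three, dosed intranasally. Groups: saline (negative control), 1% sodium deoxycholate in 50 µL saline (positive control), or one of two nanoemulsions for 14 consecutive days. Nasal mucosa collected after sacrifice on days 1, 7 and 14, fixed 24 h in 10% buffered formalin, dehydrated in ethanol, cleared in xylene and paraffin-embedded. Sections stained with H&E and examined by light microscopy.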

Data set [1] can be described thus: In vitro drug release, dialysis bag in phosphate buffer pH 6.8. In kind it is physicochemical. Conditions: at 24 h; phosphate buffer pH 6.8, 37 °C. The gist of the method: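 Dialysis bag (12–14 kDa cut-off), pre-soaked overnight in medium, held 1 mL of freshly prepared nanoemulsion (5 mg/mL drug). Bag placed in 100 mL phosphate buffer pH 6.8 at 37 °C, shaken at 50 rpm. At set times 4 mL was withdrawn and replaced with fresh medium. HupA measured by HPLC (C18, methanol–water 43:57, 308 nm), plotted as cumulative % released versus time. Drug suspension run under the same sink conditions.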

Data set [2] can be described thus: Pharmacokinetic study after intranasal administration. Conditions: rats. Format: in vivo, Wistar rats. The gist of the method:
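Wistar rats (200±20 g) anaesthetised with 10% chloral hydrate received 50 µL of formulation through a PE 10 tube inserted 1 cm into the nostril. Orbital blood and tissues taken at 0.083–24 h (11 points). Plasma or tissue homogenate alkalised with 2 mol/L NaOH, extracted with 2 mL ethyl acetate, dried under nitrogen, redissolved in methanol and assayed by HPLC. Parameters calculated by software; mean±SD, n=6.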

The nature of data set [3]: Saturation solubility of HupA in oils, surfactants and co-surfactants. Conditions: thermodynamic from solid. In kind it is physicochemical. The method, boiled down:
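Excess HupA added to 0.2 mL vehicle, vortexed 10 min, then kept 24 h at 37±0.5 °C in a shaking water bath. Mixture centrifuged at 6000 rpm for 10 min and supernatant filtered (0.45 µm). 0.1 mL diluted in methanol and dissolved drug quantified by HPLC.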

For another data set, the system named is hCMEC/D3 cells. Kind of data set: Cellular uptake and transporter/endocytosis inhibition assay. Conditions: 30 min pre-incubation with inhibitor. Format: cell-based, human. The method, boiled down: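 hCMEC/D3 cells grown to 90% confluence, then pre-incubated 30 min at 37 °C, 5% CO2 with one inhibitor: verapamil 10 µM, MK571 10 µM, ko143 1 µM, […], aprotinin 200 µg/mL, colchicine 2.5 µM or […]. Nanoemulsion or HupA solution added for 1 h. Cells washed with ice-cold PBS, lysed in 1% Triton X-100, dichloromethane-extracted and analysed by HPLC; mean±SD, n=3.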

The results in this text go back to article PMC6885571 (International Journal of Nanomedicine, 2019).

Converted amounts (≈) assume the structure as drawn.

Broadly, the AUC(0-t) is exposure summed from dosing to a finite time, without extrapolation to infinity. A high value points to more exposure. One may read the Cmax as the highest concentration seen after dosing. As usually defined, the Tmax is the time at which the peak concentration occurs. As a reminder, the solubility is the dissolved amount per volume that the medium holds.

For `C[C@H](CCC(=O)[O-])[C@H]1CC[C@H]2[C@@H]3CC[C@@H]4C[C@H](O)CC[C@]4(C)[C@H]3C[C@H](O)[C@]12C.[Na+]` [1% deoxycholic acid sodium solution, deoxycholic acid sodium], the “nasal mucosa toxicity (histology)” value in the data set on nasal mucosa is given as “extensive damage to the nasal mucosa”.
Regarding `C/C=C1\[C@H]2C=C(C)C[C@]1(N)c1ccc(=O)[nH]c1C2` [HupA Solution], the drug released in data set [1] is 63%. In data set [2] (brain), the “AUC(0-t)” value was 0.021507 µg·h/mL, the “AUC(0-∞)” value worked out at 0.023765 µg·h/mL, the Cmax turned out to be 0.01329 µg/mL and the “MRT(0-t)” value stood at 1.255 h. Besides, in data set [2] (brain), the “MRT(0-∞)” value is listed as 1.674 h, the T1/2 is 1.173 h and the time to peak (Tmax) is on record as 0.25 h. For the same compound, in data set [2] (plasma), the “AUC(0-t)” value was determined as 0.051188 µg·h/mL, the “AUC(0-∞)” value stood at 0.051378 µg·h/mL, the maximum concentration (Cmax) is 0.05695 µg/mL and the “MRT(0-t)” value amounted to 1.153 h. For the same compound, in data set [2] (plasma), the “MRT(0-∞)” value was found to be 1.439 h, the T1/2 is 0.769 h and the Tmax was found to be 0.25 h.
As to `C/C=C1\[C@H]2C=C(C)C[C@]1(N)c1ccc(=O)[nH]c1C2` [HupA, Huperzine A], the solubility at 24 h in data set [3] (Capryol90, 37 °C, oil or lipid) amounted to 38.33 ± 0.15 mg/mL (≈ 158 mM); in data set [3] (Cremophor EL, 37 °C), 34.7 ± 0.09 mg/mL (≈ 143 mM); in data set [3] (Grape seed oil, 37 °C, oil or lipid), 1.96 ± 0.01 mg/mL (≈ 8.09 mM); in data set [3] (L.A.S, 37 °C), 34.96 ± 0.13 mg/mL (≈ 144 mM); in data set [3] (LABRAFIL M 1944 CS, 37 °C, oil or lipid), 19.7 ± 0.24 mg/mL (≈ 81.3 mM); in data set [3] (Labrasol, 37 °C), 102.2 ± 0.65 mg/mL (≈ 422 mM). In addition, the solubility at 24 h in data set [3] (PEG400, 37 °C, organic solvent or mixture) is 98.41 ± 0.35 mg/mL (≈ 406 mM); in data set [3] (Plurol Oleique CC 497, 37 °C) it was 15.5 ± 0.31 mg/mL (≈ 64 mM); in data set [3] (Propanediol, 37 °C, organic solvent or mixture), 65.3 ± 0.91 mg/mL (≈ 270 mM); in data set [3] (Soybean oil, 37 °C, oil or lipid) it was 2.73 ± 0.07 mg/mL (≈ 11.3 mM); in data set [3] (Span 80, 37 °C) it was 13.35 ± 0.12 mg/mL (≈ 55.1 mM); in data set [3] (Tween 80, 37 °C), 21 ± 0.45 mg/mL (≈ 86.8 mM). The compound also yielded a solubility at 24 h in data set [3] (isopropyl myristate (IPM), 37 °C, oil or lipid) of 2.43 ± 0.01 mg/mL (≈ 10 mM).
For the compound Aprotinin, the “effect of inhibitor on transport of HupA-NE across the cells” value in the data set with hCMEC/D3 cells (then HupA-NE 1 h) is reported as “restricted transport”. For the same compound, the “effect of inhibitor on Lf-HupA-NE transport” value in the data set on hCMEC/D3 cells (then Lf-HupA-NE 1 h) is listed as “mildly reduced”.
